Assay results reported in ChEMBL document CHEMBL4725359, “Development of Potent PfCLK3 Inhibitors Based on TCMDC-135051 as a New Class of Antimalarials” (J Med Chem, 2020).
The source made the active and inactive calls. The calls are words filed in the database; no cut-off is given here.

Tests used:
[1] = Inhibition of recombinant full-length Plasmodium falciparum 3D7 CLK3 using ULight-labelled CFFKNIVTPRTPPPSQGK as substrate measured after 1 hr by TR-FRET assay
Summary of the method: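 Peptide substrate plus cold ATP with serially diluted inhibitor, 37 °C for 1 h. Stopped with 30 mM EDTA and Eu-anti-phospho antibody (3 nM), 1 h RT, read 665 nm emission. Normalised to no-kinase/no-inhibitor wells; three independent experiments in triplicate, mean ± SEM.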

Plasmodium falciparum [2] = test: Antimalarial activity against chloroquine-sensitive synchronized ring stage of Plasmodium falciparum 3D7 incubated for 48 to 52 hrs by SYBR green 1 dye based assay; format: functional, organism-based
[3] = Distribution coefficient, log D of the compound at pH 7.4 by HPLC method; format: physicochemical; conditions: octanol/water
Plasmodium falciparum [4] = test: Antimalarial activity against Plasmodium falciparum isolate GB0006 assessed as reduction in parasitemia at 1 to 10 times EC50 supplemented with fresh medium containing compounds every 24 hrs for 72 hrs relative to control; format: functional
Summary of the method: (§1)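 Parasite reduction ratio setup: cryopreserved clinical isolates thawed and cultured at least one cycle (~48 h ± 2); new rings 0–3 h post-invasion taken as t = 0. […] 24 h arm: drug removed by two washes; 48 and 72 h arms: fresh drug every 24 h.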

Plasmodium falciparum [5] = test: Antimalarial activity against Plasmodium falciparum isolate GB0004 assessed as reduction in parasitemia at 1 to 10 times EC50 supplemented with fresh medium containing compounds every 24 hrs for 72 hrs relative to control; format: functional; summary of the method: as §1
Plasmodium falciparum [6] = test: Antimalarial activity against Plasmodium falciparum isolate GB0021 assessed as reduction in parasitemia at 1 to 10 times EC50 supplemented with fresh medium containing compounds every 24 hrs for 72 hrs relative to control; format: functional; summary of the method: as §1
Plasmodium falciparum [7] = test: Antimalarial activity against Plasmodium falciparum isolate GB0048 assessed as reduction in parasitemia at 1 to 10 times EC50 supplemented with fresh medium containing compounds every 24 hrs for 72 hrs relative to control; format: functional; summary of the method: as §1
Plasmodium falciparum [8] = test: Antimalarial activity against Plasmodium falciparum isolate GB0071 assessed as reduction in parasitemia at 1 to 10 times EC50 supplemented with fresh medium containing compounds every 24 hrs for 72 hrs relative to control; format: functional; summary of the method: as §1
Plasmodium falciparum [9] = test: Antimalarial activity against Plasmodium falciparum isolate GB0087 assessed as reduction in parasitemia at 1 to 10 times EC50 supplemented with fresh medium containing compounds every 24 hrs for 72 hrs relative to control; format: functional; summary of the method: as §1
Plasmodium falciparum [10] = test: Antimalarial activity against Plasmodium falciparum isolate GB0020 assessed as reduction in parasitemia at 1 to 10 times EC50 supplemented with fresh medium containing compounds every 24 hrs for 72 hrs relative to control; format: functional, organism-based; summary of the method: as §1
Plasmodium falciparum [11] = test: Antimalarial activity against Plasmodium falciparum isolate GB002 assessed as reduction in parasitemia at 1 to 10 times EC50 supplemented with fresh medium containing compounds every 24 hrs for 72 hrs relative to control; format: functional, organism-based; summary of the method: as §1
Plasmodium falciparum [12] = test: Antimalarial activity against Plasmodium falciparum isolate GB0026 assessed as reduction in parasitemia at 1 to 10 times EC50 supplemented with fresh medium containing compounds every 24 hrs for 72 hrs relative to control; format: functional, organism-based; summary of the method: as §1
Plasmodium falciparum [13] = test: Antimalarial activity against Plasmodium falciparum isolate GB0020 assessed as reduction in parasitemia at 1 to 10 times EC50 measured after 24 hrs relative to control; format: functional; design: scale not given: the % may be the effect or the level left; summary of the method: as §1
Plasmodium falciparum [14] = test: Antimalarial activity against Plasmodium falciparum isolate GB002 assessed as reduction in parasitemia at 1 to 10 times EC50 measured after 24 hrs relative to control; format: functional; design: scale not given: the % may be the effect or the level left; summary of the method: as §1
Plasmodium falciparum [15] = test: Antimalarial activity against Plasmodium falciparum isolate GB0026 assessed as reduction in parasitemia at 1 to 10 times EC50 measured after 24 hrs relative to control; format: functional; design: scale not given: the % may be the effect or the level left; summary of the method: as §1
Plasmodium falciparum [16] = test: Antimalarial activity against Plasmodium falciparum isolate GB0020 assessed as reduction in parasitemia at 10 times EC50 measured after 72 hrs; format: functional, organism-based; summary of the method: as §1
Plasmodium falciparum [17] = test: Antimalarial activity against Plasmodium falciparum isolate GB002 assessed as reduction in parasitemia at 10 times EC50 measured after 72 hrs; format: functional, organism-based; summary of the method: as §1
Plasmodium falciparum [18] = test: Antimalarial activity against Plasmodium falciparum isolate GB0026 assessed as reduction in parasitemia at 10 times EC50 measured after 72 hrs; format: functional, organism-based; summary of the method: as §1

IC50 [1] | pIC50 [1] | EC50 (Plasmodium falciparum [2]; read-out: EC50) | logD [3] | Structure (SMILES) | also measured
79 nM | 7.1 | 1460 nM | 2.45 | COc1ccccc1-c1cc2c(-c3ccc(C(=O)O)c(C(C)C)c3)ccnc2[nH]1 | EC50 (Plasmodium falciparum [2]; read-out: pEC50 (converted)): 1580 nM
1380 nM | 4.9 |  |  | CCN(CC)Cc1ccc(OC)c(-c2cc3c(-c4ccc(C(C)C)c(C(=O)O)c4)ccnc3[nH]2)c1 | 
390 nM | 6.4 |  | 2.45 | CCOC(=O)c1ccc(-c2ccnc3[nH]c(-c4cc(CN(CC)CC)ccc4OC)cc23)cc1C(C)C | 
24 nM | 7.6 | 1180 nM | 0.66 | CCN(CC)Cc1ccc(OC)c(-c2cc3c(-c4ccc(C(=O)O)c(C)c4)ccnc3[nH]2)c1 | EC50 (Plasmodium falciparum [2]; read-out: pEC50 (converted)): 2510 nM
29 nM | 7.5 | 457 nM | 0.85 | COc1ccc(CN(C)C)cc1-c1cc2c(-c3ccc(C(=O)O)c(C(C)C)c3)ccnc2[nH]1 | 
38 nM | 7.4 | 382 nM | 2.43 | COc1ccc(CN2CCCC2)cc1-c1cc2c(-c3ccc(C(=O)O)c(C(C)C)c3)ccnc2[nH]1 | 
25 nM | 7.6 | 309 nM | 0.8 | CCN(CC)Cc1cccc(-c2cc3c(-c4ccc(C(=O)O)c(C(C)C)c4)ccnc3[nH]2)c1 | 
1300 nM | 6 |  | 4.45 | CCN(CC)Cc1ccc(OC)c(-c2cc3c(-c4cccc(C(C)C)c4)ccnc3[nH]2)c1 | 
9 nM | 8 |  |  | COc1ccc(CN2CCOCC2)cc1-c1cc2c(-c3ccc(C(=O)O)c(C(C)C)c3)ccnc2[nH]1 | 
40 nM | 7.4 |  | 0.93 | CCN(CC)Cc1ccc(OC)c(-c2cc3c(-c4ccc(C(=O)O)c(C(C)C)c4)ccnc3[nH]2)c1 | Activity (Plasmodium falciparum [4]): Active; Activity (Plasmodium falciparum [5]): Active; Activity (Plasmodium falciparum [6]): Active; Activity (Plasmodium falciparum [7]): Active; Activity (Plasmodium falciparum [8]): Active; Activity (Plasmodium falciparum [9]): Active; Activity (Plasmodium falciparum [10]): Active; Activity (Plasmodium falciparum [11]): Active; Activity (Plasmodium falciparum [12]): Active
19 nM | 7.7 |  | 0.93 | CCN(CC)Cc1ccc(OC)c(-c2cc3c(-c4ccc(-c5nnn[nH]5)c(C(C)C)c4)ccnc3[nH]2)c1 | 
76 nM | 7.1 | 2800 nM | 0.61 | COc1ccc(CN)cc1-c1cc2c(-c3ccc(C(=O)O)c(C(C)C)c3)ccnc2[nH]1 | EC50 (Plasmodium falciparum [2]; read-out: pEC50 (converted)): 2510 nM
17 nM | 7.7 | 3170 nM | 0.74 | CCN(CC)Cc1cccc(-c2cc3c(-c4ccc(C(=O)O)c(C(C)C)c4)ccnc3[nH]2)c1OC | EC50 (Plasmodium falciparum [2]; read-out: pEC50 (converted)): 2510 nM
22 nM | 7.7 | 3530 nM | 0.59 | CCN(CC)Cc1ccc(O)c(-c2cc3c(-c4ccc(C(=O)O)c(C(C)C)c4)ccnc3[nH]2)c1 | 
 |  | 18 nM |  | CCc1nc(N)nc(N)c1-c1ccc(Cl)cc1 [PYRIMETHAMINE] | Activity (Plasmodium falciparum [4]): >=70%; Activity (Plasmodium falciparum [6]): >=70%; Activity (Plasmodium falciparum [7]): >=70%; Activity (Plasmodium falciparum [8]): >=70%; Activity (Plasmodium falciparum [9]): >=70%; Activity (Plasmodium falciparum [13]): 45%; Activity (Plasmodium falciparum [14]): 64%; Activity (Plasmodium falciparum [15]): 36%; Activity (Plasmodium falciparum [16]): inactive; Activity (Plasmodium falciparum [17]): inactive; Activity (Plasmodium falciparum [18]): inactive
34 nM | 7.5 | 3270 nM | 0.65 | CCN(CC)Cc1ccc(OC)c(-c2cc3c(-c4ccc(C(=O)O)cc4)ccnc3[nH]2)c1 | 
